Measured values reported in PMC12429009 (The FASEB Journal, 2025).
Numbering of substitutions follows the chain as printed. Names and notes keep the numbering of the source. “Also recorded” adds a separate entry of the source.

B1: Y82A: 14‐3‐3ζ mutant, monomer, ATPase null mutant (protein)
chain: MDKNELVQKAKLAEQAERYDDMAACMKSVTEQGAELSNEERNLLSVAYKNVVGARRSSWRVVSSIEQKTEGAEKKQQMAREAREKIETELRDICNDVLSLLEKFLIPNASQAESKVFYLKMKGDYYRYLAEVAAGDDKKGIVDQSQQAYQEAFEISKKEMQPTHPIRLGLALNFSVFYYEILNSPEKACSLAKTAFDEAIAELDTLSEESYKDSTLIMQLLRDNLTLWTSDTQGDEAEAGEGGEN
modifications: left off: His6, end not stated, cleaved
B2: E180AN173V: 14‐3‐3ζ double mutant (protein)
chain: B1 chain with A82Y, N173V, E180A
modifications: left off: His6, end not stated, cleaved
B3: N173V (protein)
chain: B1 chain with A82Y, N173V
modifications: left off: His6, end not stated, cleaved
B4: D124A (protein)
chain: B1 chain with A82Y, D124A
modifications: left off: His6, end not stated, cleaved

Columns and labels:
[1] = tested on: 14‐3‐3; settings: cited from earlier work
[2] = Gel filtration, Hiload 16/600 Superdex 200; format: physicochemical
Procedure, shortened: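 After His‐tag removal with TEV protease, untagged 14‐3‐3ζ WT or mutant protein from E. coli BL21 DE3 was run on the Superdex 200 column in 50 mM Tris/Cl pH 8.0, 400 mM NaCl, 10% glycerol. Peak fractions collected and elution profile recorded.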

[3] = Oligomeric status by native PAGE; format: physicochemical; settings: 15 μg protein, 10% native gel (legend: 12%), Coomassie blue
Procedure, shortened: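 Purified untagged 14‐3‐3ζ WT and mutant apoproteins (E. coli‐expressed, Ni‐NTA plus size exclusion, TEV‐cleaved), buffer‐exchanged into 50 mM Na‐HEPES pH 8.0, 150 mM NaCl, 10% glycerol, then run under nondenaturing conditions. Migration read as monomer or dimer.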

[4] = tested on: FAM‐labeled peptides (mode2 phosphopeptide); test: Peptide binding ability of 14‐3‐3ζ mutant proteins by fluorescence polarization; settings: FP; FAM‐labeled peptide 62.5 nM, protein 8 to 0.0625 μM, 25°C, 30 min
Procedure, shortened: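 Untagged 14‑3‑3ζ mutants (E. coli BL21 DE3; Ni‑NTA, SEC, TEV cleavage) in 50 mM Na‑HEPES pH 8.0, 150 mM NaCl, 10% glycerol. Protein titrated 8 to 0.0625 μM against constant 62.5 nM N‑terminal FAM‑labeled phosphopeptide. Incubated 30 min at 25°C in the dark before anisotropy reading; K_D fitted.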

[5] = tested on: 14‐3‐3ζ WT and mutant proteins; test: ATPase activity; format: biochemical, human; settings: 10 μM protein, 1 mM ATP, 37°C, 2 h; three independent experiments
[6] = Thermal stability by nano‐DSF; format: physicochemical
[7] = tested on: 14‐3‐3; settings: ref 16 (Ramteke et al.); cited from earlier work

Molecule | binding to 14‐3‐3 alone [1] | effect of AMP on 14‐3‐3‐ChREBP peptide complex [1] | gel filtration elution volume [2] | migration on native PAGE / oligomeric state [3] | peptide binding of 14‐3‐3ζ mutant protein (in words) [4] | ATPase activity (in words, compared with WT) [5] | thermal stability (in words) [6] | ATPase activity (earlier study) [7]
Nc1ncnc2c1ncn2[C@@H]1O[C@H](COP(=O)(O)O)[C@@H](O)[C@H]1O [AMP] | Neither AMP nor the nonphospho ChREBP peptide alone can bind strongly to the 14‐3‐3 | stabilizes 14‐3‐3‐ChREBP peptide‐complex |  |  |  |  |  | 
14‐3‐3ζ WT: wild-type 14‐3‐3ζ protein expressed in E. coli |  |  | 68 mL | migrated as dimers |  |  |  | 
B1 |  |  | 74 mL | could be monomeric in nature | bound the peptide with comparable affinity to the WT; also recorded: bind all peptides with the same affinity as the WT | near background luminescence readings‐ it is practically an ATPase null mutant |  | 
B2 |  |  |  | migrated as dimers |  |  | most unstable and prone to aggregation | 
B3 |  |  |  | migrated as dimers | defective in peptide binding assays; also recorded: binds less well to the phosphopeptide ligands | had increased ATPase activity and has more affinity for ATP; also recorded: enhanced ATPase activity | more stable than the D124A | 
B4 |  |  |  | migrated as dimers | defective in peptide binding | higher than that of the WT protein; also recorded: enhanced ATPase activity |  | increase in ATPase activity
